# Assay results as given in ChEMBL document CHEMBL1128311, “Probes for narcotic receptor-mediated phenomena. 20. Alteration of opioid receptor subtype selectivity of the 5-(3-hydroxyphenyl)morphans by application of the message-address concept: preparation of delta-opioid receptor ligands” (J Med Chem, 1995).
# pIC50: −log10 of the molar value. Values joined by “and” are separate entries in the source; they are usually repeats but may differ in a detail not shown here. Equal values may be shown once.
# Key:
# [1] = target: Opioid receptors; mu & delta (Rattus norvegicus) (UniProt P33533+P33535); experiment: Selectivity as the ratio of IC50 value against mu receptor to that of delta receptor.; type: protein assay
# Sequence of Opioid receptors; mu & delta (Rattus norvegicus) (P33533 whole entry, looked up): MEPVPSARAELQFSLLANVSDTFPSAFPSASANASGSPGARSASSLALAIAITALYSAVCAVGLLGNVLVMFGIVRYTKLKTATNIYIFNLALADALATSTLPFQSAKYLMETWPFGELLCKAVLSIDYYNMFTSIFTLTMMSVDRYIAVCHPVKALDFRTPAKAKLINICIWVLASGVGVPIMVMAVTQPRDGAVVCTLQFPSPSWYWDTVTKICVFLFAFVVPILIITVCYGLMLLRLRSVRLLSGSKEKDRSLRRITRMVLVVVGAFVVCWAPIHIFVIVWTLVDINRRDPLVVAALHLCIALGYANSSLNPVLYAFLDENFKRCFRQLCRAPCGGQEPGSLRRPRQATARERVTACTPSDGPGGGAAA
# Sequence of Opioid receptors; mu & delta (Rattus norvegicus) (P33535 whole entry, looked up): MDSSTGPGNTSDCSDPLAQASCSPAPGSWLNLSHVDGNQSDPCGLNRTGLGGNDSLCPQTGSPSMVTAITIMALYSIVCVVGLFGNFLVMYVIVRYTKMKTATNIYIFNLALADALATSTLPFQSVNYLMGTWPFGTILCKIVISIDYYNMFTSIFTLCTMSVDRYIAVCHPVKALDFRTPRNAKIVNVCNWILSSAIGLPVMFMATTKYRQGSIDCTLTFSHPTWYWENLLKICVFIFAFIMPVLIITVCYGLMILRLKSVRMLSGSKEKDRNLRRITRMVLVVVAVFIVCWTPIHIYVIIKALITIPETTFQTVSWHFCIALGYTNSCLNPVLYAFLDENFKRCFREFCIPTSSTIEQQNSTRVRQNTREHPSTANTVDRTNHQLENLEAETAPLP
# Mu-type opioid receptor [2] = target: Mu-type opioid receptor (Rattus norvegicus, UniProt P33535); experiment: Inhibition of [3H]DAMGO radioligand binding to rat brain opioid receptor mu 1.
# Sequence of Mu-type opioid receptor (Rattus norvegicus, UniProt P33535) (P33535 whole entry): as the sequence (P33535 whole entry, looked up) above
# Summary of the method: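 Rat brain membranes labelled with [3H]DAMGO (1-3 nM). Incubation 4 h at 25 °C in 50 mM Tris-HCl pH 7.4 with protease inhibitor cocktail. Nonspecific binding with 20 μM levallorphan. 8-10 drug concentrations, run twice. Dilutions in 10 mM Tris-HCl pH 7.4 with 1 mg/mL BSA. IC50 from curve fitting.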
# Mu-type opioid receptor [3] = target: Mu-type opioid receptor (Cavia porcellus, UniProt P97266); experiment: The opioid activity against the mu-receptor in the isolated guinea pig ileum(GPI); type: tissue-based
# Sequence of Mu-type opioid receptor (Cavia porcellus, UniProt P97266) (P97266 whole entry): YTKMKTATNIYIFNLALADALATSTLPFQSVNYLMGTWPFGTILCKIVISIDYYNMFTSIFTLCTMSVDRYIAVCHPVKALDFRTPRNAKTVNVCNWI
# Summary of the method: (§1)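 Electrically stimulated contractions of male ICR mouse vas deferens (25-40 g mice) and male Hartley guinea pig ileum longitudinal muscle myenteric plexus strips (250-500 g animals). Tissues held in 37 °C oxygenated Krebs bicarbonate (Mg-free for MVD) at 1 g tension (0.5 g for MVD). Percent inhibition is the contraction height in the 1 min before agonist versus at maximal inhibition. IC50 from nonlinear least squares fit over 2-4 tissues.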
# [4] = target: T1, Kappa-type opioid receptor (Cavia porcellus, UniProt P41144); experiment: Inhibition of [3H]U-69593 radioligand binding to Guinea pig opioid receptor kappa 1.
# T1 sequence (P41144 whole entry): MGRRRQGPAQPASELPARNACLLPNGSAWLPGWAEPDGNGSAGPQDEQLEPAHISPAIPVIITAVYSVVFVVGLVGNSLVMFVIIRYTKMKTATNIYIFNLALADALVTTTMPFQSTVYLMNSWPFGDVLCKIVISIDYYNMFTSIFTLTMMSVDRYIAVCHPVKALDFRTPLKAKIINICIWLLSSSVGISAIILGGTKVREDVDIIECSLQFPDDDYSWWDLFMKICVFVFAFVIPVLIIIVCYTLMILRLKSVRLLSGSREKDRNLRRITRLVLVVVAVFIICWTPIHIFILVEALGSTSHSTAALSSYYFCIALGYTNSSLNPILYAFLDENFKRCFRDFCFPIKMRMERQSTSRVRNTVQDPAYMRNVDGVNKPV
# [5] = target: Delta-type opioid receptor (Rattus norvegicus, UniProt P33533); experiment: Inhibition of [3H]DADLE radioligand binding to rat brain opioid receptor delta 1.
# Sequence of Delta-type opioid receptor (Rattus norvegicus, UniProt P33533) (P33533 whole entry): as the sequence (P33533 whole entry, looked up) above
# [6] = target: Delta-type opioid receptor (Mus musculus, UniProt P32300); experiment: (§2) Opioid activity against delta-receptor of isolated mouse vas deferens(MVD) at 30 uM; summary of the method: as §1
# Sequence of Delta-type opioid receptor (Mus musculus, UniProt P32300) (P32300 whole entry): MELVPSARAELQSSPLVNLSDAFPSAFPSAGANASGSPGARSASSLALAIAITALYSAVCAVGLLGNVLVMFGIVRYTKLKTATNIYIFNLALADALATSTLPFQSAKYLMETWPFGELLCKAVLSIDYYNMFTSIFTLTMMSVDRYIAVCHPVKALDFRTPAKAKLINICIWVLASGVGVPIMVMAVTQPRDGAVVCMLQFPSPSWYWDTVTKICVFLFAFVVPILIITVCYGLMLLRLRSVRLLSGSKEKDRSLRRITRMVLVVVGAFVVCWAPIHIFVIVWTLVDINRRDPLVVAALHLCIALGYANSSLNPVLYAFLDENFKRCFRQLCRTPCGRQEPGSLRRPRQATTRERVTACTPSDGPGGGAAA
# [7] = target: T1, Kappa-type opioid receptor; experiment: Inhibition of [3H]-U-69,593 radioligand binding to Guinea pig Opioid receptor kappa 1; not determined
# Summary of the method: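 Guinea pig brain membranes depleted of μ and δ sites by pretreatment with irreversible ligands BIT and FIT, labelled with [3H]-U69,593 (1.2-2.3 nM). Incubation 4-6 h at 25 °C in 50 mM Tris-HCl pH 7.4 with protease inhibitor cocktail and 1 μg/mL captopril. Nonspecific binding with 1 μM U69,593. 8-10 drug concentrations, run twice. IC50 from curve fitting.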
# [8] = target: Delta-type opioid receptor (Mus musculus) (UniProt P32300); experiment: as §2; summary of the method: as §1
# Sequence of Delta-type opioid receptor (Mus musculus) (P32300 whole entry): as above
SMILES,Selectivity [1],pIC50 (Mu-type opioid receptor [2]),pIC50 (Mu-type opioid receptor [3]),pIC50 [4],pIC50 [5],pIC50 [6],pIC50 [7],inhibition [8] [%]
"Oc1cccc(C23CCN(CCc4ccccc4)C(Cc4[nH]c5ccccc5c42)C3)c1 (single isomer, unassigned; (+)) [listing 1 of 2 here]",< 0.09,–,–,–,–,–,–,–
CN1CCC2(c3cccc(O)c3)CCCC1C2 (stereo in doubt; (-)-1) [listing 1 of 2 here],–,7.68,6.19,6.09,< 6.00,–,–,–
"Oc1cccc(C23CCN(CCc4ccccc4)C(Cc4[nH]c5ccccc5c42)C3)c1 (single isomer, unassigned; (-)) [listing 1 of 2 here]",4.03,–,–,–,–,–,–,–
CCCCCCCN1CCC2(c3cccc(O)c3)CC1Cc1[nH]c3ccccc3c12 (stereo not drawn),1.43,7.18,–,< 6.00,7.33,–,–,–
"Oc1cccc(C23CCN(CCc4ccccc4)C(Cc4[nH]c5ccccc5c42)C3)c1 (single isomer, unassigned; (-)) [listing 2 of 2 here]",–,7.60,–,< 6.00,8.21,–,–,–
"CN1CCC2(c3cccc(O)c3)CC1Cc1[nH]c3ccccc3c12 (single isomer, unassigned; (-)) [listing 1 of 2 here]",–,7.85,5.63,–,8.25,6.41,–,–
CN1CCC2(c3cccc(O)c3)CC1C[C@@H](NC(=O)c1ccccc1)C2 (stereo partly drawn),–,–,–,5.25,6.31,–,–,–
"CN1CCC2(c3cccc(O)c3)CCCC1C2 (single isomer, unassigned; (+)) [listing 1 of 2 here]",–,7.67,6.77,6.04,< 6.00,6.25,–,–
CCCCCN1CCC2(c3cccc(O)c3)CC1Cc1[nH]c3ccccc3c12 (stereo not drawn),3.41,7.63,–,6.00,8.16,–,–,–
CN1CCC2(c3cccc(O)c3)C/C(=N/Nc3ccccc3)CC1C2 (stereo not drawn),0.08,8.06,–,6.62,6.95,–,–,–
"CN1CCC2(c3cccc(O)c3)CCCC1C2 (single isomer, unassigned; (+)) [listing 2 of 2 here]",< 0.02,–,–,–,–,–,–,–
CN1CCC2(c3cccc(O)c3)CC1C[C@@H](NC(=O)Cc1ccccc1)C2 (stereo partly drawn),0.52,6.92,–,5.65,6.64,–,–,–
CCN1CCC2(c3cccc(O)c3)CC1Cc1[nH]c3ccccc3c12 (stereo not drawn),5.4,5.90,–,< 6.00,6.63,–,–,–
CC(C)C[C@@H](NC(=O)[C@H](Cc1ccccc1)NC(=O)CNC(=O)[C@@H](C)NC(=O)[C@@H](N)Cc1ccc(O)cc1)C(=O)O [DADLE],–,–,7.54,–,–,–,8.77,–
"CN1CCC2(c3cccc(O)c3)CC(=O)CC1C2 (single isomer, unassigned; (-)) [listing 1 of 2 here]",–,7.47,–,6.01,6.56,–,–,–
CCCCCCN1CCC2(c3cccc(O)c3)CC1Cc1[nH]c3ccccc3c12 (stereo not drawn),2.08,7.15,–,< 6.00,7.47,–,–,–
Oc1cccc(C23CCN(CCc4ccccc4)C(Cc4[nH]c5ccccc5c42)C3)c1 (stereo not drawn) [listing 1 of 2 here],8.88,–,–,–,–,–,–,–
"Oc1cccc(C23CCN(CCc4ccccc4)C(Cc4[nH]c5ccccc5c42)C3)c1 (single isomer, unassigned; (+)) [listing 2 of 2 here]",–,7.05,–,< 6.00,< 6.00,–,–,–
CN1CCC2(c3cccc(O)c3)CC(=O)CC1C2 (stereo in doubt; 13) [listing 1 of 2 here],0.03,–,–,–,–,–,–,–

SMILES,Selectivity [1],pIC50 (Mu-type opioid receptor [2]),pIC50 (Mu-type opioid receptor [3]),pIC50 [4],pIC50 [5],pIC50 [6],pIC50 [7],inhibition [8] [%]
CN1CCC2(c3cccc(O)c3)CC(=O)CC1C2 (stereo in doubt; 13) [listing 2 of 2 here],–,7.67,–,5.69,6.14,–,–,–
CN1CCC2(c3cccc(O)c3)CC1Cc1[nH]c3c(ccc4ccccc43)c12 (stereo not drawn),16.5,6.68,–,< 6.00,7.90,–,–,–
CN1CCC2(c3cccc(O)c3)CC1Cc1[nH]c3ccccc3c12 (stereo not drawn),–,7.67 and 7.53,5.71 and 5.68,< 6.00,–,5.86 and 6.46,–,–
CN1CCC2(c3cccc(O)c3)Cc3nc4ccccc4cc3C1C2 (stereo not drawn),–,–,–,6.71,–,–,–,–
Oc1cccc(C23CCN(Cc4ccccc4)C(Cc4[nH]c5ccccc5c42)C3)c1 (stereo not drawn),2.76,6.29,–,7.05,6.74,–,–,–
CN1CCC2(c3cccc(O)c3)Cc3[nH]c4ccccc4c3C1C2 (stereo not drawn),< 0.04,7.36,–,6.10,< 6.00,–,–,–
CN1CCC2(c3cccc(O)c3)Cc3[nH]c4c(ccc5ccccc54)c3C1C2 (stereo not drawn),0.35,6.44,–,< 6.00,5.98,–,–,–
Oc1cccc(C23CCNC(Cc4[nH]c5ccccc5c42)C3)c1 (stereo not drawn),5.14,6.45,–,< 5.00,7.16,–,–,–
Oc1cccc(C23CCN(CC4CC4)C(Cc4[nH]c5ccccc5c42)C3)c1 (stereo not drawn),2.14,6.74,–,6.03,7.08,–,–,–
CCCCN1CCC2(c3cccc(O)c3)CC1Cc1[nH]c3ccccc3c12 (stereo not drawn),4.02,7.14,–,< 6.00,7.74,–,–,–
"CN1CCC2(c3cccc(O)c3)CC1Cc1[nH]c3ccccc3c12 (single isomer, unassigned; (-)) [listing 2 of 2 here]",2.54,–,–,–,–,–,–,–
CN1CCC2(c3cccc(O)c3)CCCC1C2 (stereo in doubt; (-)-1) [listing 2 of 2 here],< 0.02,–,–,–,–,–,–,26
Oc1cccc(C23CCN(CCc4ccccc4)C(Cc4[nH]c5ccccc5c42)C3)c1 (stereo not drawn) [listing 2 of 2 here],–,7.30,–,< 6.00,8.24,–,–,–
"CN1CCC2(c3cccc(O)c3)CC(=O)CC1C2 (single isomer, unassigned; (+)) [listing 1 of 2 here]",0.12,–,–,–,–,–,–,–
"CN1CCC2(c3cccc(O)c3)CC(=O)CC1C2 (single isomer, unassigned; (-)) [listing 2 of 2 here]",0.12,–,–,–,–,–,–,–
"CN1CCC2(c3cccc(O)c3)CC(=O)CC1C2 (single isomer, unassigned; (+)) [listing 2 of 2 here]",–,6.86,–,5.29,5.94,–,–,–
C=CCN1CCC2(c3cccc(O)c3)CC1Cc1[nH]c3ccccc3c12 (stereo not drawn),2.58,6.44,–,5.67,6.85,–,–,–
CN1CCC2(c3cccc(O)c3)CC1Cc1[nH]c3ccc4ccccc4c3c12 (stereo not drawn),–,< 6.00,–,< 6.00,< 5.00,–,–,–
CCCN1CCC2(c3cccc(O)c3)CC1Cc1[nH]c3ccccc3c12 (stereo not drawn),7.4,6.52,–,< 6.00,7.39,–,–,–
